# Bioassay records: PubChem, several laboratories
# HGIII-sPLA2 inh = Inhibits HGIII-sPLA2 liposome hydrolysis, primary screen; Q9NZ20; AID 743126; QFRET BODIPY PC-A2 liposome hydrolysis, fluorescence; inhibition, % at 12.2 µM; 370,000 tested, 0.56% active;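 active = inhibition above mean plus 3 SD of compounds lying within the high and low control bounds, cut at about 19% in these data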;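 note: 0% = median of test compound wells and 100% = no enzyme DMSO wells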
# PfM18AAP inh-1 = blocks P. falciparum M18 aspartyl aminopeptidase; recombinant PfM18AAP, H-Glu-NHMec fluorogenic cleavage; inhibition, % at 7.35 µM; 290,000 tested, 1.2% active; AID 1822;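 active = inhibition above the campaign mean inhibition over all tested compounds plus 3 SD, cut at about 28% in these data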;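 note: 0% = plate median of test compound wells and 100% = 2 mM ZnCl2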
# Arr AP2 block = human beta-arrestin and AP2 interaction inhibition. 340,000 tested, 0.31% active. FITC-arrestin peptide / GST-AP2 beads, flow cytometry; AP2 beta2 appendage carries R879A mutation. AID 504490. inhibition, % at 10 µM;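 active = inhibition above a set limit, near 3 SD of compounds lacking own fluorescence, cut at about 54% in these data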;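 note: plate controls were DMSO wells for no effect and 5 µM unlabelled arrestin peptide for full effect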
#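 System: GST-AP2 R879A glutathione beads; medium: PBS, Tween 20 0.05%, BSA 0.1%; reagent: fluorescein-tagged arrestin peptide at 50 nM final; schedule: pre-incubation 12 min, peptide binding 1 h, room temperature; detection: flow cytometry, FL1 (488/535 nm); read-out: inhibition as reduced fluorescein signal on beads, percent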
# CendR NRP1 mod = modulators of CendR peptide binding to human neuropilin-1 | inhibition, % at 25 µM | O14786 | FAM-RPARPAR peptide binding to NRP-1, fluorescence polarization | AID 602438 | 360,000 tested, 0.85% active;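 active = inhibition or corrected inhibition above about 18%, plus a signal ratio from 0.5 to 1.5, limit read from the data, passing the limit was not always enough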
# HTR2A ag = mouse HTR2A agonism via beta-arrestin recruitment. 360,000 tested, 0.66% active. activation, % at 7.6 µM. AID 624169. P35363. CHO-K1 mHTR2A beta-arrestin complementation, luminescence; percent of 30 µM serotonin response;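 active = activation above a run cutoff, the mean activation of all tested compounds plus 3 SD, cut at about 14% in these data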;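 note: 0% = plate median of compound wells and 100% = 30 µM serotonin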
# Target sequence (P35363 whole entry, looked up): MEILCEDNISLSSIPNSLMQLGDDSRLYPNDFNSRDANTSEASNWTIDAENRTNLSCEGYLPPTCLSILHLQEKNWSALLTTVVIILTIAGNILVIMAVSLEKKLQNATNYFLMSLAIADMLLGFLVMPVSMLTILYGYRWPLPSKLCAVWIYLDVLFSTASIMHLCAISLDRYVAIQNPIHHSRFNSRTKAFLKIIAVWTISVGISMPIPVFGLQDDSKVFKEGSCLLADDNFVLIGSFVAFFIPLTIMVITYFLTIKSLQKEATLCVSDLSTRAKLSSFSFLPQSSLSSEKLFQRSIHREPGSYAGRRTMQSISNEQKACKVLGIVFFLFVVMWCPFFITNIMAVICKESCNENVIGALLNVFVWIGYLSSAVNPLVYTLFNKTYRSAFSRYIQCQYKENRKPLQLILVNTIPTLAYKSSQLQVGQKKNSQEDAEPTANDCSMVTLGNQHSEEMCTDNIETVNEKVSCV
# Hep lipid drop = modulators of hepatic lipid droplet formation | AML12 mouse hepatocytes, oleate lipid droplets, BODIPY imaging | inhibition, % at 6.5 µM | 240,000 tested, 0.4% active | AID 1656;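 active = lipid droplet intensity inhibited by at least 50%, with more than 500 cells counted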
#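 Test system: AML12 mouse liver cells; schedule: overnight exposure; technique: high-content imaging of BODIPY-stained droplets and DAPI nuclei; read-out: % inhibition of corrected integrated BODIPY droplet signal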
# PfM18AAP inh-2 = PfM18AAP inhibition, confirmation; AID 2170; 2,400 tested, 28% active; recombinant PfM18AAP, H-Glu-NHMec fluorogenic cleavage; shares compounds with PfM18AAP inh-1; inhibition, % at 7.35 µM;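 active = mean inhibition over replicate wells above the hit cutoff set for the earlier primary screen, cut at about 29% in these data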;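 note: 0% = median of test compound wells and 100% = 2 mM ZnCl2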
# CTSL1 confirm = Cathepsin L (human) inhibition, confirmation. 2,400 tested, under 10 active. purified cathepsin L1, Z-Leu-Arg-MCA fluorescence. shares compounds with PfM18AAP inh-1. AID 2178. inhibition, % at 5.96 µM;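 active = average inhibition across replicates above the hit cutoff set in the earlier primary screen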;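 note: 0% = median of test compound wells and 100% = Z-Phe-Ala-diazomethylketone 1 µM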
# Target sequence (P07711 whole entry, looked up): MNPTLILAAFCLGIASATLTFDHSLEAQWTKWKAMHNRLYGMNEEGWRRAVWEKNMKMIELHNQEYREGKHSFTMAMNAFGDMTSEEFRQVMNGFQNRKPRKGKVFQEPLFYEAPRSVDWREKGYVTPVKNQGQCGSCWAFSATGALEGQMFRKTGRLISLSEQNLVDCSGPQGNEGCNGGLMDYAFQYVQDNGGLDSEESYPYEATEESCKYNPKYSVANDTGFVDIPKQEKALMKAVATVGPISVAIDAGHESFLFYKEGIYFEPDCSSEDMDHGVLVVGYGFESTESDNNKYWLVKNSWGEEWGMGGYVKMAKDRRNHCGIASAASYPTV
# Starred values were filed as active, the others as inactive; nt = no result given. Hits are enriched below; roughly 3.3% of the tested compounds scored in any of these assays.
SMILES,HGIII-sPLA2 inh,PfM18AAP inh-1,Arr AP2 block,CendR NRP1 mod,HTR2A ag,Hep lipid drop,PfM18AAP inh-2,CTSL1 confirm
CCOC(=O)C1(C)CCCCCN1C(=O)c1ccco1 (stereo not given),0.9,nt,nt,14.0,1.3,nt,nt,nt
CCOC(=O)CSc1nc2nc(C)cc(C)n2n1,5.1,-2.9,19.6,-7.7,-1.6,1.8,nt,nt
NC(=O)c1c(NC(=O)c2cccnc2)sc2c1CCCCC2,4.9,32.8*,19.6,-4.1,6.3,8.5,-34.8,0.9
CC(=O)c1sc2nsc(SCCN3CCCCC3)c2c1N,4.7,33.2*,-11.7,-3.0,-3.6,-50.8,-40.8,-5.4
COc1cc(C2C(C#N)=C(N)OC3=C2C(=O)CCC3)c([N+](=O)[O-])cc1OC (stereo not given),-18.2,39.7*,9.3,-19.5,6.0,nt,-19.9,2.5
Cn1c(=O)n(Cc2ccccc2Cl)c(=O)c2c1[nH]c(=S)n2C,7.2,36.0*,-0.7,5.7,2.5,-0.2,-14.0,-4.9
COC(=O)c1cccc(CN2C(=O)C(C)Sc3cc(Cl)ccc32)c1 (stereo not given),-1.8,nt,nt,-2.9,5.5,nt,nt,nt
C=CC[C@]12CCc3sccc3C1N(c1ccc(C(=O)OCC)cc1)C2=O (stereo not given in full),3.0,nt,33.2,6.4,0.4,nt,nt,nt
CC1(C)Cc2c(c(N3CCOCC3)nc3sc(C(=O)Nc4cccc(Cl)c4)c(N)c23)CO1,0.3,40.7*,-13.8,0.7,1.4,-6.4,14.1,8.8
Cn1c(=O)[nH]c(=O)c2c1nc(Br)n2Cc1ccc(Cl)cc1,4.9,nt,nt,-3.0,-3.7,nt,nt,nt
O=C(CSc1nnc2c(n1)[nH]c1ccc(F)cc12)N1CCOCC1,4.2,2.3,10.0,-0.1,1.9,-4.8,nt,nt
C=CC(=O)NC1CCCCN(C(C)C)C1=O (stereo not given),4.0,nt,nt,nt,nt,nt,nt,nt
Nc1c(C(=O)c2ccccc2)sc2nsc(SCCN3CCCC3)c12,-5.0,35.1*,5.8,-71.1,-3.8,-3.9,-30.2,-4.2
N#Cc1cccc(C#N)c1Oc1ccc(S(=O)(=O)Nc2ccc(Cl)cc2)cc1,-32.8,2.1,-3.5,-0.4,-2.1,-15.1,nt,nt
CC(C)(C)c1ccc(C(=O)N2CCC2(C)C(=O)NS(=O)(=O)c2ccccc2Cl)cc1 (stereo not given),-3.3,nt,nt,1.4,4.6,nt,nt,nt
COc1ccc(N=Nc2ccc(N)nc2N)cc1,3.0,-0.3,28.1,-24.4,-3.6,5.0,nt,nt
CCc1ccc(C(=O)NNc2ccc(S(N)(=O)=O)cc2)cc1,-3.4,35.3*,2.6,10.9,3.9,6.1,-10.4,0.8
COc1ccc(OC)c(CCNC(=O)Cn2sc3nc(C)cc(C)c3c2=O)c1,nt,51.2*,nt,nt,nt,nt,18.7,0.0
CC(/C=N/Nc1nc(C)cc(=O)[nH]1)=C\c1ccccc1,3.5,2.4,-5.5,2.3,0.0,11.2,nt,nt
O=[N+]([O-])c1ccc(CSc2nnc(-c3cccc(Cl)c3)n2Cc2ccco2)cc1,-8.8,nt,nt,nt,nt,nt,nt,nt
CC(=O)NCc1ccc(-c2csc(N)n2)s1,0.7,36.8*,1.9,-0.9,-2.3,nt,-52.3,-5.7
CC1(C)Cc2c(c(N3CCOCC3)nc3sc(C(=O)Nc4ccccc4)c(N)c23)CO1,6.9,37.3*,-7.2,8.7,0.0,-1.0,-45.5,0.8
O=C1Nc2cnc(Cl)nc2Nc2ccc(Cl)cc21,2.9,nt,nt,nt,nt,nt,nt,nt
CCN(CC)CCOC(=O)c1ccc(NC(=O)CSc2nnc(-c3cccs3)n2CC)cc1,-1.7,nt,-10.5,13.2,-2.0,nt,nt,nt
Oc1ccc(N2CCN(Cc3nc4ccccc4[nH]3)CC2)cc1,-2.3,42.2*,-8.1,11.5,-6.8,1.6,-25.1,-4.6
SMILES,HGIII-sPLA2 inh,PfM18AAP inh-1,Arr AP2 block,CendR NRP1 mod,HTR2A ag,Hep lipid drop,PfM18AAP inh-2,CTSL1 confirm
CCN(CC)S(=O)(=O)c1cc([N+](=O)[O-])ccc1NNC(=O)Nc1ccccc1OC,-14.0,55.9*,-12.3,-0.3,-5.4,7.9,13.2,4.2
C(=N\Nc1nn2cnnc2c2ccccc12)/c1ccco1,5.4,44.2*,-2.1,13.7,0.2,22.2,-23.2,-0.6
CC(C)Oc1ccc(C2c3c(oc4ccccc4c3=O)C(=O)N2CCCN2CCOCC2)cc1 (stereo not given),-7.5,-3.0,14.6,5.8,-5.2,3.5,nt,nt
O=C(Nc1ccc(F)cc1)C1CCCN(S(=O)(=O)c2cccc3nonc23)C1 (stereo not given),-7.2,-1.4,4.4,-1.1,-1.9,2.5,nt,nt
O=C(/C=C/[C@H]1O[C@@H](n2ccc(=O)[nH]c2=O)[C@H](O)[C@@H]1O)NCCN1CCOCC1,4.8,nt,nt,6.8,-2.4,nt,nt,nt
O=C(NNc1ccc([N+](=O)[O-])cc1)C1CC1c1ccccc1 (stereo not given),-0.5,43.1*,0.0,-15.7,5.4,-3.1,15.0,3.2
COC(=O)c1sc2nc3c(cc2c1N)COC(C)(C)C3,-0.8,-10.9,-2.8,-3.8,0.4,-2.4,nt,nt
COc1ccc(C)cc1NC(=O)Nc1ccncc1,-6.2,3.1,-8.3,-0.9,-6.5,27.6,nt,nt
CC(=O)Nc1ccc(NC(=O)CSc2nc3[nH]ncc3c(=O)n2-c2ccccc2)cc1,-0.1,48.7*,-12.8,1.8,-3.6,2.1,1.0,-5.5
Oc1ccc(N2CCN(c3ncnc4sc5c(c34)CCC5)CC2)cc1,-10.6,38.8*,42.0,-11.8,-3.6,nt,3.0,-1.0
Cc1cc(C)c2c(=O)n(CC(=O)Nc3ccc(Br)c(C)c3)sc2n1,-0.2,60.3*,27.6,-14.8,5.5,4.9,41.5*,-0.5
O=c1c2ccccc2nnn1Cc1ccco1,0.2,nt,nt,nt,nt,nt,nt,nt
CN(Cc1ccc(F)cc1)C(=O)CN1C(=O)C2(OCCCO2)c2ccccc21,-1.3,nt,nt,nt,nt,nt,nt,nt
COc1ccc(-c2nc(=S)[nH][nH]2)cc1OC,5.0,22.1,-2.3,-3.7,0.2,13.6,nt,nt
C(=N\Nc1ccc2nncn2n1)/c1ccco1,-2.5,33.9*,1.7,4.2,0.8,13.3,3.4,2.1
CC(=O)N1CCc2cc(C(=O)CN3CCC(C)CC3)ccc21,-0.1,2.5,2.3,-8.1,1.6,nt,nt,nt
O=C(/C=C1\SC(=O)NC1=O)Nc1ccc(C(=O)O)cc1,-4.7,36.4*,-7.8,-8.2,0.8,8.6,-37.0,2.1
O=C(O)c1ccc(O)c(N2C(=O)Nc3ccccc3N2O)c1,2.7,49.5*,2.0,-4.5,9.2,-8.0,11.9,0.4
O=C(CCN1CCC2CCC(C2)C1)c1ccccc1 (stereo not given),4.3,nt,6.5,-155.2,4.2,nt,nt,nt
CCc1nc2ccc(C(=O)NCCC(C)C)cn2c1N(CCN(C)C)CC1CC1,13.5,nt,nt,4.4,-2.8,nt,nt,nt
Cc1ccccc1CNC(=O)C1C2C=CC3(CN(Cc4ccccc4)C(=O)C13)O2 (stereo not given),9.3,nt,nt,nt,nt,nt,nt,nt
